Screening data: PubChem BioAssay, The Scripps Research Institute Molecular Screening Center
MBD2 inh: MBD2-methylated oligo binding inhibition | Q9UBB5 | TR-FRET, MBD2 binding to methylated oligonucleotide | inhibition, % at 4.4 µM | 370,000 compounds, 0.31% hits | AID 686964; in the data active means inhibition above about 13%
Target sequence (Q9UBB5 whole entry, looked up): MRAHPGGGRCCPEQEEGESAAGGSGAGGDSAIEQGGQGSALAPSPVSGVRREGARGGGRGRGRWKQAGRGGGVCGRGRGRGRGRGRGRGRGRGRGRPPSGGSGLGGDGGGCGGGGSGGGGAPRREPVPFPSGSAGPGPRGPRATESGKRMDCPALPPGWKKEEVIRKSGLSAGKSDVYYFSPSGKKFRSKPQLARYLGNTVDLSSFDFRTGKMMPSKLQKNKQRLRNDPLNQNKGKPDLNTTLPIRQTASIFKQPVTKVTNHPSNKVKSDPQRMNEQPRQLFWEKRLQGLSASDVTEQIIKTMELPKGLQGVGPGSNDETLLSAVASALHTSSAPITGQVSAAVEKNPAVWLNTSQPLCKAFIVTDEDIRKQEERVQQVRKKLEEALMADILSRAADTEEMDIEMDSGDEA
LEDGF integ inh: blocks HIV-1 LEDGF/p75-dependent DNA integration; AID 743269; inhibition, % at 3.7 µM; TR-FRET IN-LEDGF/p75 DNA integration, Eu/Cy5; 370,000 compounds, 0.64% hits;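 active means inhibition above the screen-wide mean plus 3 SD, cut at about 13% in these data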;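 further: signal is the Cy5 over europium emission ratio at 671 and 618 nm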
core dimer inh: HCV core protein dimerization inhibition. TR-FRET GST/Flag-core106 dimerization, 1536-well. inhibition, % at 5 µM. 300,000 compounds, 0.33% hits;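 active means inhibition above the mean of all tested compounds plus 3 SD, set per screening campaign, cut at about 45% in these data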
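Assay system: tagged HCV core106 pair (GST and Flag); medium: KF-containing HEPES buffer, pH 7.45, DTT, CHAPS, BSA; also added: Eu donor and XL665 acceptor anti-tag antibodies; dosing: 5 µM single dose; timing: compound-protein-antibody incubation 4 h at 22.5 °C; signal: TR-FRET 671 and 617 nm emission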
UHRF1 binding: blocks human UHRF1 binding to methylated DNA; AID 687016; inhibition, % at 4.4 µM; 370,000 compounds, 0.75% hits; Q96T88; UHRF1 binding to methylated oligo, TR-FRET; in the data active means inhibition above about 21%;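 further: UHRF1 SRA domain binding a hemimethylated CpG hairpin DNA probe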
TDP2 absorb: blocks human TDP2 phosphodiesterase activity. O95551. AID 720702. recombinant TDP2, T5PNP hydrolysis, p-nitrophenol absorbance 415 nm. 370,000 compounds, 0.34% hits. inhibition, % at 12.8 µM;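 active means inhibition above the mean of all tested compounds plus 3 SD, set per campaign, cut at about 25% in these data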
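Material: recombinant human TDP2; quantity: TDP2 enzyme at 120 nM final; medium: Tris-HCl pH 7.5 with MgCl2; compound: single concentration, 12.8 µM nominal, with 1% DMSO; incubation: 2 h enzyme incubation at 37 °C; signal: epi absorbance; measure: percent inhibition; benchmarks: high control without enzyme, low control DMSO plus TDP2; repeats: singlicate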
A number is an active result; - = inactive; . = not tested or not shown. In the library only some 1.8% were active in any assay of this set; here they are far more common.

SMILES	MBD2 inh	LEDGF integ inh	core dimer inh	UHRF1 binding	TDP2 absorb
N#Cc1cc(F)cc(OC[C@@H](O)CN2CCC(C(O)(c3ccccc3)c3ccccc3)CC2)c1	-	-	.	-	-
O=C(CNS(=O)(=O)c1ccccc1)N1CCCC1	-	-	-	21	-
O=C(O)c1ccc(N/N=C/c2ccc(-c3ccccc3)cc2)cc1	-	-	.	-	-
CCCCOCCCNC(=O)C[C@@H]1C[C@]2(C(=O)OCC)CCC3=C2N(CCC3)C1=O	-	-	.	-	-
COC(=O)[C@H](C(C)C)N1Cc2nnn(Cc3ccc(C)cc3)c2-c2ccccc2S1(=O)=O	-	-	.	-	-
COc1cc2c(c(OC)c1OC)-c1c(cc3c(c1O)OCO3)C[C@@H](C)[C@@H](C)C2	-	-	-	-	-
Cc1ccc(NC(=O)C2CCN(c3ncccn3)CC2)cc1C	-	-	.	-	-
NC(=O)c1c(NC(=O)C2c3ccccc3Oc3ccccc32)sc2c1CCCCC2	-	-	50	-	-
c1ccc2sc(-c3csc4c3CCNC4)nc2c1	-	-	.	-	-
O=C(CNS(=O)(=O)c1ccccc1)N1CCN(c2ccccc2)CC1	-	-	-	-	-
COc1ccc(C(CNC(=O)c2ccc(NS(=O)(=O)c3ccc4c(c3)OCCO4)cc2)N(C)C)cc1 (configuration not stated)	-	-	-	21.4	-
O=C(Nc1ccc(-n2nncc2-c2ccco2)cc1)c1cc2ccccc2oc1=O	.	.	77.5	.	.
COc1ccc(-c2nnc(SCC(=O)N(C)C3CCS(=O)(=O)C3)n2N)cc1OC (configuration not stated)	-	-	-	42	-
NC(=O)c1c(NC(=O)CSc2nnc(-c3ccco3)n2-c2ccccc2)sc2c1CCC2	-	-	72.3	-	-
Cc1nc2c(C)c(C)c(C)c(C)c2nc1C	-	-	-	-	-
COC(=O)c1ccc2nc(-c3ccc(OC)c(OC)c3)c(Cc3ccsc3)n2c1	-	-	.	-	-
COc1ccc(-c2nc3ccc(C)cn3c2Cc2ccsc2)cc1OC	-	-	.	22	-
CCN(CC)S(=O)(=O)c1cc(C(=O)Nc2ccccc2[N+](=O)[O-])ccc1Cl	-	-	-	22	-
Cc1cc(NS(=O)(=O)c2ccc(NC(=O)Cc3ccccc3)cc2)no1	-	-	.	-	-
CCN(CC(=O)NCc1cccs1)S(=O)(=O)c1cccc(C(C)=O)c1	-	-	-	24	-
COc1ccc(Nc2nc(-c3ccc(OC)cc3)c(CCC(=O)O)s2)cc1	-	-	-	-	-
O=C(NC1=N[C@@]2(C=C3CCCCC3n3c(=O)n(-c4ccccc4)c(=O)n32)[C@H](Cc2ccccc2)N1Cc1ccccc1)c1ccccc1 (some centres not stated)	-	-	.	-	-
CC1=NN(c2cccc(F)c2)C(=O)/C1=C/c1ccc(N(C)C)cc1	-	-	-	-	-
O=C(COC(=O)C1CC2C=CC1C2)NCc1ccco1 (configuration not stated)	-	-	76	-	-
Cc1ccc(CN(Cc2ccc(C)o2)C(=S)NCC(=O)O)cc1	-	-	-	-	-
SMILES	MBD2 inh	LEDGF integ inh	core dimer inh	UHRF1 binding	TDP2 absorb
COC(=O)CCc1sc(Nc2ccccc2)nc1-c1ccc(OC)cc1	-	-	-	37	-
N#CC1=C(N)Oc2cc(Nc3ccccc3)ccc2C1c1ccncc1 (configuration not stated)	-	-	-	-	-
COc1cccc(S(=O)(=O)N(C)C[C@H]2OCc3cnnn3CCCC(=O)N([C@@H](C)CO)C[C@H]2C)c1	-	-	.	22.0	-
CCOc1cc(NCCN2CCOCC2)c([N+](=O)[O-])cc1OCC	-	-	-	24.1	-
COc1ccc(-c2nc3ccc(C)cn3c2CC2CCCCC2)cc1OC	-	-	.	22	-
CCOC(=O)N1CCN(C(=O)CCNS(=O)(=O)c2ccccc2)CC1	-	-	-	22	-
c1ccc2c(c1)N=C(N1CCN(Cc3ccc4c(c3)OCO4)CC1)c1ccccc1S2	-	-	.	-	-
O=C(COc1ccccc1)NCCSCc1ccccc1Cl	-	-	-	-	-
COc1ccc(NC(=O)c2cc3ccccn3n2)cc1	-	-	-	30	-
COC(=O)[C@]12C[C@H](CC(=O)NCCCN3CCCC3=O)C(=O)N(Cc3ccc4c(c3)OCO4)C1=C[C@H](COCc1ccccc1)O[C@@H]2C	-	-	.	-	-
CCOC(=O)C1=C(Cc2ccc(F)cc2)C(=O)c2ccccc2C1=O	-	-	-	-	30.6
COC(=O)[C@H](C(C)C)N(CCc1cn(CC2CCCCC2)nn1)S(=O)(=O)c1ccccc1Br	-	-	.	-	-
Cc1ccc(N2CC(=O)Nc3c(sc4nc(C)cc(C)c34)C2=O)cc1	-	-	-	25	-
Cn1c(SCC(=O)Nc2sccc2C#N)nnc1-c1ccccc1	-	-	49	-	-
O=C(c1ccc2c(c1)OCO2)N1CCC(Oc2cccnc2)CC1	-	-	.	-	-
O=C(NC1CCCC1)c1ccccc1OCc1ccccc1	-	-	-	39.1	-
O=C(CCl)Oc1ccc2occ(C(=O)c3cccs3)c2c1	-	-	-	29	-
O=C(CC1Sc2ccccc2NC1=O)NCc1ccc(Cl)cc1 (configuration not stated)	-	-	-	28	-
Cc1ccc(S(=O)(=O)NCc2ccccn2)cc1C	-	-	-	23.0	-
Cc1cccc(C(=O)Nc2nc3ncccn3c2-c2ccc(F)c(F)c2)c1	-	-	.	-	-
CCn1c(=O)n(CC(=O)N2CCOCC2)c(=O)c2ccccc21	-	-	.	-	-
CC(C)[C@H](NC(=O)C1(c2ccccc2)CCN(C(=O)OC(C)(C)C)CC1)C(=O)O	-	-	-	-	-
C=CC[C@H](CC(=O)N(CCO)Cc1ccccc1)C(=O)N[C@@H](C)COC(=O)[C@H](CC=C)CC(=O)OC(C)(C)C	-	-	.	-	-
Cc1nnc(SCC(=O)NCc2ccco2)[nH]c1=O	-	-	-	-	-
CCn1c(SCC(=O)Nc2sc3c(c2C#N)CCCC3)nnc1-c1ccco1	-	-	-	-	-
CCCC(=O)N(Cc1cc(=O)[nH]c2ccccc12)c1ccc(C)cc1C	-	-	.	-	-
COc1c2c(cc3ccc(=O)oc13)CCO2	-	-	-	49	-
CCOC(=O)C1=C(CSc2nc3c(cc2C#N)CN(C)CC3)OC(N)=C(C#N)C1c1ccc(Cl)cc1 (configuration not stated)	-	-	57	-	-
